Data published in ChEMBL document CHEMBL1157912, “Impact of nature and length of linker incorporated in agonists on toll-like receptor 9-mediated immune responses” (J Med Chem, 2010).

How the values were obtained:
[1] = target: T1, Toll-like receptor 9 (Homo sapiens) (UniProt Q9NR96); experiment: Induction of TLR9-mediated immune stimulation in human PBMC assessed as RANTES production at 2 ug/ml after 24 hrs by luminex multiplex assay (RVb = 0.05 +/- 0.04 ng/ml)
T1 sequence (whole entry): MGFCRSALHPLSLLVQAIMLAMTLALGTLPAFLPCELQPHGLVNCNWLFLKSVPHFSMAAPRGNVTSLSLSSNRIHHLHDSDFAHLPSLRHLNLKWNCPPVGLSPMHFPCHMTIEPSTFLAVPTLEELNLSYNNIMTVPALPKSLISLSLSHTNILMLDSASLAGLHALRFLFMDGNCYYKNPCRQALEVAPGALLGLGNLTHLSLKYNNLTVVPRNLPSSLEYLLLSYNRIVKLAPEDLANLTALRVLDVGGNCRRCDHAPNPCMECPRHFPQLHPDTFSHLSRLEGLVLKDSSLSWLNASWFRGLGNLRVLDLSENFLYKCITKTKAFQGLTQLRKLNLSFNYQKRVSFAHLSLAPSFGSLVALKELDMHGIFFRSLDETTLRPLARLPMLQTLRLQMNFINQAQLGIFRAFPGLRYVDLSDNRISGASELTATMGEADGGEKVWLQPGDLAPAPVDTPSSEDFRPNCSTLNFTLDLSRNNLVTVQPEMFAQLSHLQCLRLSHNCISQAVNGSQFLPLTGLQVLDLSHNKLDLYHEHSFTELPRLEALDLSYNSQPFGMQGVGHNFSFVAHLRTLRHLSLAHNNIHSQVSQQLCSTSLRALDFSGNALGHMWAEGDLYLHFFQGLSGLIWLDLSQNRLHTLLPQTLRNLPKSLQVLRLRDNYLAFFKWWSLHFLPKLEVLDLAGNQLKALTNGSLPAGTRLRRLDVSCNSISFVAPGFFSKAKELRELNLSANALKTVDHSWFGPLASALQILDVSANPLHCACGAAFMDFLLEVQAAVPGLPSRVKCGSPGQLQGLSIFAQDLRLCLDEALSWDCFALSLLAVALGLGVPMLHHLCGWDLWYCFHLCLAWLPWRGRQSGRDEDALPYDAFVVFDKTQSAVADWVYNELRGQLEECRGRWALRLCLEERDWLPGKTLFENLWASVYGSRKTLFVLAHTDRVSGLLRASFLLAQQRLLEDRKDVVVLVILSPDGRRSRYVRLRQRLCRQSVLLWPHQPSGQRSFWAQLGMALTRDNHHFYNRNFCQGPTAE

[2] = target: T1, Toll-like receptor 9 (Homo sapiens); experiment: Induction of TLR9-mediated immune stimulation in human PBMC assessed as IL12 production at 10 ug/ml after 24 hrs by luminex multiplex assay (RVb = 0.00 ng/ml)
[3] = target: T1, Toll-like receptor 9 (Homo sapiens); experiment: Induction of TLR9-mediated immune stimulation in human PBMC assessed as IP10 production at 2 ug/ml after 24 hrs by luminex multiplex assay (RVb = 0.00 ng/ml)
[4] = target: T1, Toll-like receptor 9 (Homo sapiens); experiment: Induction of TLR9-mediated immune stimulation in human PBMC assessed as RANTES production at 10 ug/ml after 24 hrs by luminex multiplex assay (RVb = 0.05 +/- 0.04 ng/ml)
[5] = target: T1, Toll-like receptor 9 (Homo sapiens); experiment: Induction of TLR9-mediated immune stimulation in human PBMC assessed as MIP1alpha production at 2 ug/ml after 24 hrs by luminex multiplex assay (RVb = 0.01 ng/ml)
[6] = target: T1, Toll-like receptor 9 (Homo sapiens); experiment: Induction of TLR9-mediated immune stimulation in human PBMC assessed as IL1Ralpha production at 10 ug/ml after 24 hrs by luminex multiplex assay (RVb = 0.12 +/- 0.03 ng/ml)
[7] = target: T1, Toll-like receptor 9 (Homo sapiens); experiment: Induction of TLR9-mediated immune stimulation in human PBMC assessed as IL2R production at 10 ug/ml after 24 hrs by luminex multiplex assay (RVb = 0.02 +/- 0.01 ng/ml)
[8] = target: T1, Toll-like receptor 9 (Homo sapiens); experiment: Induction of TLR9-mediated immune stimulation in human PBMC assessed as MIP1beta production at 2 ug/ml after 24 hrs by luminex multiplex assay (RVb = 0.03 +/- 0.02 ng/ml)
[9] = target: T1, Toll-like receptor 9 (Homo sapiens); experiment: Induction of TLR9-mediated human B cell proliferation assessed as [3H]thymidine uptake after 56 hrs by scintillation counting
Procedure, shortened: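 B cells were purified from human PBMCs (healthy volunteers), about 1 × 10⁵ cells, and stimulated with various agonist concentrations for 56 h. Cells were then pulsed with 0.75 μCi [³H]-thymidine and harvested 16 h later. Incorporation was counted by scintillation and reported as cpm.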

[10] = target: T2, Toll-like receptor 9 (Mus musculus) (UniProt Q9EQU3); experiment: Induction of TLR9-mediated IL6 production in C57BL/6 mouse spleen cells after 24 hrs by ELISA; assay type: cell-based
T2 sequence (whole entry): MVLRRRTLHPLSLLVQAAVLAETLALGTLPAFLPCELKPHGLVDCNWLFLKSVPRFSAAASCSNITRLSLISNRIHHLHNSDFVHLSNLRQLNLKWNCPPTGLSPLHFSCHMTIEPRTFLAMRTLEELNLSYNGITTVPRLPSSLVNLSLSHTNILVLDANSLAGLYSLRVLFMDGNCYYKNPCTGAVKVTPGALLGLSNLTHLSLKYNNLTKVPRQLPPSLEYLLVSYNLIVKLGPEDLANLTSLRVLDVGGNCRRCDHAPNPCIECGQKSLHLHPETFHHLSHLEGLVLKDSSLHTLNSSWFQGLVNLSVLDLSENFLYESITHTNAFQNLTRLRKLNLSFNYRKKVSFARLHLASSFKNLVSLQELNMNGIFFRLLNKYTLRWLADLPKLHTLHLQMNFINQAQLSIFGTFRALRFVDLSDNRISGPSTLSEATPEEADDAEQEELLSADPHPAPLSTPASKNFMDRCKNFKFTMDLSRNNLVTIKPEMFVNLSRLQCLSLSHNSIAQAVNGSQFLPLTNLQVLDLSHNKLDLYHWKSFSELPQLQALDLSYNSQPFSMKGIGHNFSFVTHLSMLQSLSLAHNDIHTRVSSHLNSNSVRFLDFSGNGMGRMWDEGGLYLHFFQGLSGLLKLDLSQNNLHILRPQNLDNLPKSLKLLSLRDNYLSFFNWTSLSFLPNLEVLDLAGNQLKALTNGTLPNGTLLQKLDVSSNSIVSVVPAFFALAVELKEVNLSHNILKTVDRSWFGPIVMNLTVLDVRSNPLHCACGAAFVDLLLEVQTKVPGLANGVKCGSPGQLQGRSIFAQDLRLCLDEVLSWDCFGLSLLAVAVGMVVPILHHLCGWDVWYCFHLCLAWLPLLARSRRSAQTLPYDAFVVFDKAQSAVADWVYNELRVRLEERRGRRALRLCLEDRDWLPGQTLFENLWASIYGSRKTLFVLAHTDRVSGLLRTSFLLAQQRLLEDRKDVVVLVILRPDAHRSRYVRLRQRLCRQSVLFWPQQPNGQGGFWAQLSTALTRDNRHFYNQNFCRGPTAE
Procedure, shortened: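 C57BL/6 mouse spleen cells were cultured with agonists at 0.1, 0.3, 1, 3 and 10 μg/mL for 24 h. Secreted IL-12 and IL-6 in the supernatants were measured by ELISA. Values are averages of triplicate wells from one representative of at least two independent experiments.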

Row | Activity [1] | Activity [2] | Activity [3] | Activity [4] | Activity [5] | Activity [6] | Activity [7] | Activity [8] | Activity [9] | Activity [10] | Compound
1 | 1.57 ng/mL | 0.19 ng/mL | 0.03 ng/mL | 1.32 ng/mL | 0.05 ng/mL | 83.9 ng/mL | 0.21 ng/mL | 0.11 ng/mL | Dose-dependent effect | Dose-dependent effect | Cc1cn([C@H]2C[C@H](OCCOCCOCCOCCOCCOCCOP(=O)(S)O[C@H]3C[C@H](n4cc(C)c(=O)[nH]c4=O)O[C@@H]3COP(=O)(S)O[C@H]3[C@@H](O)[C@H](n4ccc(N)nc4=O)O[C@@H]3COP(=O)(S)O[C@H]3C[C@H](n4cc(C)c(=O)[nH]c4=O)O[C@@H]3COP(=O)(S)O[C@H]3C[C@H](n4cc(C)c(=O)[nH]c4=O)O[C@@H]3COP(=O)(S)O[C@H]3C[C@H](n4ccc5c(=O)[nH]c(N)nc54)O[C@@H]3COP(=O)(S)O[C@H]3[C@@H](O)[C@H](n4ccc(N)nc4=O)O[C@@H]3COP(=O)(S)O[C@H]3C[C@H](n4cc(C)c(=O)[nH]c4=O)O[C@@H]3COP(=O)(S)O[C@H]3[C@@H](O)[C@H](n4cnc5c(=O)[nH]c(N)nc54)O[C@@H]3COP(=O)(S)O[C@H]3C[C@H](n4cc(C)c(=O)[nH]c4=O)O[C@@H]3COP(=O)(S)O[C@H]3[C@@H](O)[C@H](n4ccc(N)nc4=O)O[C@@H]3COP(=O)(S)O[C@H]3C[C@H](n4cc(C)c(=O)[nH]c4=O)O[C@@H]3CO)[C@@H](COP(=O)(S)O[C@H]3[C@@H](O)[C@H](n4ccc(N)nc4=O)O[C@@H]3COP(=O)(S)O[C@H]3C[C@H](n4cc(C)c(=O)[nH]c4=O)O[C@@H]3COP(=O)(S)O[C@H]3C[C@H](n4cc(C)c(=O)[nH]c4=O)O[C@@H]3COP(=O)(S)O[C@H]3C[C@H](n4ccc5c(=O)[nH]c(N)nc54)O[C@@H]3COP(=O)(S)O[C@H]3[C@@H](O)[C@H](n4ccc(N)nc4=O)O[C@@H]3COP(=O)(S)O[C@H]3C[C@H](n4cc(C)c(=O)[nH]c4=O)O[C@@H]3COP(=O)(S)O[C@H]3[C@@H](O)[C@H](n4cnc5c(=O)[nH]c(N)nc54)O[C@@H]3COP(=O)(S)O[C@H]3C[C@H](n4cc(C)c(=O)[nH]c4=O)O[C@@H]3COP(=O)(S)O[C@H]3[C@@H](O)[C@H](n4ccc(N)nc4=O)O[C@@H]3COP(=O)(S)O[C@H]3C[C@H](n4cc(C)c(=O)[nH]c4=O)O[C@@H]3CO)O2)c(=O)[nH]c1=O (stereo not given in full)
2 | 0.29 ng/mL | 0.17 ng/mL | 0.03 ng/mL | 1.67 ng/mL | 0.05 ng/mL | 81.7 ng/mL | 0.19 ng/mL | 0.11 ng/mL | Dose-dependent effect | Dose-dependent effect | Cc1cn([C@H]2C[C@H](OCC(O)COP(=O)(S)O[C@H]3C[C@H](n4cc(C)c(=O)[nH]c4=O)O[C@@H]3COP(=O)(S)O[C@H]3[C@@H](O)[C@H](n4ccc(N)nc4=O)O[C@@H]3COP(=O)(S)O[C@H]3C[C@H](n4cc(C)c(=O)[nH]c4=O)O[C@@H]3COP(=O)(S)O[C@H]3C[C@H](n4cc(C)c(=O)[nH]c4=O)O[C@@H]3COP(=O)(S)O[C@H]3C[C@H](n4ccc5c(=O)[nH]c(N)nc54)O[C@@H]3COP(=O)(S)O[C@H]3[C@@H](O)[C@H](n4ccc(N)nc4=O)O[C@@H]3COP(=O)(S)O[C@H]3C[C@H](n4cc(C)c(=O)[nH]c4=O)O[C@@H]3COP(=O)(S)O[C@H]3[C@@H](O)[C@H](n4cnc5c(=O)[nH]c(N)nc54)O[C@@H]3COP(=O)(S)O[C@H]3C[C@H](n4cc(C)c(=O)[nH]c4=O)O[C@@H]3COP(=O)(S)O[C@H]3[C@@H](O)[C@H](n4ccc(N)nc4=O)O[C@@H]3COP(=O)(S)O[C@H]3C[C@H](n4cc(C)c(=O)[nH]c4=O)O[C@@H]3CO)[C@@H](COP(=O)(S)O[C@H]3[C@@H](O)[C@H](n4ccc(N)nc4=O)O[C@@H]3COP(=O)(S)O[C@H]3C[C@H](n4cc(C)c(=O)[nH]c4=O)O[C@@H]3COP(=O)(S)O[C@H]3C[C@H](n4cc(C)c(=O)[nH]c4=O)O[C@@H]3COP(=O)(S)O[C@H]3C[C@H](n4ccc5c(=O)[nH]c(N)nc54)O[C@@H]3COP(=O)(S)O[C@H]3[C@@H](O)[C@H](n4ccc(N)nc4=O)O[C@@H]3COP(=O)(S)O[C@H]3C[C@H](n4cc(C)c(=O)[nH]c4=O)O[C@@H]3COP(=O)(S)O[C@H]3[C@@H](O)[C@H](n4cnc5c(=O)[nH]c(N)nc54)O[C@@H]3COP(=O)(S)O[C@H]3C[C@H](n4cc(C)c(=O)[nH]c4=O)O[C@@H]3COP(=O)(S)O[C@H]3[C@@H](O)[C@H](n4ccc(N)nc4=O)O[C@@H]3COP(=O)(S)O[C@H]3C[C@H](n4cc(C)c(=O)[nH]c4=O)O[C@@H]3CO)O2)c(=O)[nH]c1=O (stereo not given in full)
